Measured values: ChEMBL document CHEMBL1139397, “Thiazolidinone CFTR inhibitors with improved water solubility identified by structure-activity analysis” (Bioorg Med Chem, 2008)
Activity calls are given as the source filed them. The rule behind the calls is not given here.

System: not listed separately
Test: Cytotoxicity against rat FRT cells assessed as cell viability at 20 uM after 48 hrs by crystal violet staining
Assay type: cell-based
Summary of the method: (§1)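 Confluent FRT monolayers exposed to compound for 2 days. Cells were then washed three times, fixed for 30 min and stained with 0.5% crystal violet for 10 min. Dye was extracted in Sorenson's buffer (0.1 M sodium citrate, 50% ethanol, pH 4.2) and read at 650 nm. Percent staining was taken from 8 replicate wells relative to cell-free blanks and vehicle-treated cells.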

Row | Compound | Activity
1 | O=C1/C(=C/c2ccc(-c3nn[nH]n3)cc2)SC(=S)N1c1cccc(C(F)(F)F)c1 | 87%
2 | O=C(O)c1ccc(/C=C2\SC(=S)N(c3cccc(C(F)(F)F)c3)C2=O)cc1 | 86%
3 | Cc1c(N2C(=O)/C(=C/c3ccc(C(=O)O)cc3)SC2=S)cccc1C(F)(F)F | 89%
4 | O=C(O)c1ccc(/C=C2\SC(=O)N(c3cccc(C(F)(F)F)c3)C2=O)cc1 | 93%

Molecular target: Cystic fibrosis transmembrane conductance regulator (Homo sapiens, UniProt P13569)
Test: Inhibition of human wild type CFTR expressed in rat FRT cells assessed as chloride current by short-circuit current measurements
Assay type: cell-based
Summary of the method: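 FRT cells stably expressing human wildtype CFTR were grown on filters to >1,000 Ω·cm2. Basolateral membrane permeabilized with amphotericin B (250 μg/ml, 30 min). Apical Cl− current was measured under a gradient: basolateral 130 mM NaCl buffer, pH 7.3; apical 65 mM NaCl replaced by gluconate. Solutions at 37 °C under 95% O2/5% CO2. CFTR activated with 100 μM CPT-cAMP, then inhibitor added at increasing concentrations. IC50 fitted from concentration-inhibition data.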

Row | Compound | IC50 | Activity
5 | O=C(O)c1cccc(/C=C2\SC(=S)N(c3ccccc3C(F)(F)F)C2=O)c1 | 19 µM | 
6 | O=C(O)c1cc(Nc2nnc(-c3cccc(C(F)(F)F)c3)s2)ccc1O |  | inactive
7 | O=C(O)c1ccc(/C=C2\SC(=S)N(c3cc(C(F)(F)F)cc(C(F)(F)F)c3)C2=O)cc1 | 14 µM | 
8 | O=C(O)c1ccc(/C=C2\SC(=S)N(c3ccc(F)c(C(F)(F)F)c3)C2=O)cc1 | 1.5 µM | 
9 | O=C(O)c1ccc(/C=C2\SC(=S)N(Cc3cccc(C(F)(F)F)c3)C2=O)cc1 |  | inactive
10 | O=C(O)c1cc(Nc2nc(-c3cccc(C(F)(F)F)c3)cs2)ccc1O | 32 µM | 
11 | O=C(O)c1ccc(/C=C2\SC(=S)N(c3ccc(C(F)(F)F)cc3)C2=O)cc1 | 15 µM | 
12 | O=C1/C(=C/c2ccc(S(=O)(=O)O)cc2)SC(=S)N1c1cccc(C(F)(F)F)c1 | 29 µM | 
13 | O=C(O)c1ccc(NC(=S)C2SC(=S)N(c3cccc(C(F)(F)F)c3)C2=O)cc1 (stereo unspecified) | 9 µM | 
14 | Cc1cccc(N2C(=O)/C(=C/c3ccc(C(=O)O)cc3)SC2=S)c1 | 5 µM | 
15 | O=C(O)c1ccc(Nc2nnc(-c3cccc(C(F)(F)F)c3)s2)cc1 |  | inactive
16 | O=C1S/C(=C\c2ccc(-c3nn[nH]n3)cc2)C(=O)N1c1cccc(C(F)(F)F)c1 | 17 µM | 
17 | O=C(O)c1cc(/C=C2\SC(=S)N(c3ccccc3C(F)(F)F)C2=O)ccc1O | 14 µM | 
18 | O=C(O)c1ccc(CC2SC(=S)N(c3cccc(C(F)(F)F)c3)C2=O)cc1 (stereo unspecified) | 27 µM | 
19 | O=C1C(C(=S)Nc2ccc(S(=O)(=O)O)o2)SC(=S)N1c1cccc(C(F)(F)F)c1 (stereo unspecified) | 27 µM | 
20 | O=C(O)c1ccccc1/C=C1\SC(=S)N(c2ccccc2C(F)(F)F)C1=O | 18 µM | 
21 | O=C(O)c1ccc(Nc2nc(-c3cccc(C(F)(F)F)c3)cs2)cc1 | 28 µM | 
22 | O=C(O)c1ccc(/C=C2\SC(=S)N(c3ccc(Cl)c(C(F)(F)F)c3)C2=O)cc1 | 15 µM | 
23 | O=C(O)c1ccc(SC2CC(=O)N(c3cccc(C(F)(F)F)c3)C2=O)cc1 (stereo unspecified) | 7 µM | 
24 | O=C(O)c1ccc(NC2=C(Cl)C(=O)N(c3cccc(C(F)(F)F)c3)C2=O)cc1 | 36 µM | 
25 | O=C(O)c1ccc(/C=C2\SC(=S)N(c3ccccc3C(F)(F)F)C2=O)cc1 | 12 µM | 
26 | O=C(O)c1ccc(/C=C2\SC(=S)N(c3cc(C(F)(F)F)ccc3Cl)C2=O)cc1 | 20 µM | 
27 | O=C(O)c1ccc(-n2cc(-c3cccc(C(F)(F)F)c3)nn2)cc1 |  | inactive
28 | O=C(O)c1ccc(-n2cc(-c3ccc(C(F)(F)F)cc3)nn2)cc1 |  | inactive
29 | Cc1cccc(N2C(=O)/C(=C/c3ccc(C(=O)O)cc3)SC2=S)c1C | 7 µM | 

The remaining lines, values ahead:

Row | IC50 | Activity | Compound
30 | 13 µM |  | O=C(O)c1cccc(/C=C2\SC(=S)N(c3ccc(C(F)(F)F)cc3)C2=O)c1
31 | 28 µM |  | O=C1/C(=C/c2ccncc2)SC(=S)N1c1cccc(C(F)(F)F)c1
32 |  | inactive | CC(=O)OCOC(=O)c1ccc(/C=C2\SC(=S)N(c3cccc(C(F)(F)F)c3)C2=O)cc1
33 | 7 µM |  | O=C1/C(=C/c2cc(Br)c(O)c(Br)c2)SC(=S)N1c1cccc(C(F)(F)F)c1
34 | 5 µM |  | O=C(O)c1cccc(/C=C2\SC(=S)N(c3ccc(F)c(C(F)(F)F)c3)C2=O)c1
35 | 11 µM |  | O=C1/C(=C/c2cc(O)c(O)c(O)c2)SC(=S)N1c1cccc(C(F)(F)F)c1
36 | 50 µM |  | O=C1/C(=C/c2ccc(S(=O)(=O)O)cc2S(=O)(=O)O)SC(=S)N1c1cccc(C(F)(F)F)c1
37 |  | inactive | NC(=O)c1ccc(/C=C2\SC(=S)N(c3cccc(C(F)(F)F)c3)C2=O)cc1
38 | 25 µM |  | O=C(O)c1cc(/C=C2\SC(=S)N(c3ccc(C(F)(F)F)cc3)C2=O)ccc1O
39 | 24 µM |  | O=C1/C(=C/c2ccc(O)cc2)SC(=S)N1c1cccc(C(F)(F)F)c1
40 |  | inactive | CCOC(=O)c1ccc(/C=C2\SC(=S)N(c3cccc(C(F)(F)F)c3)C2=O)cc1
41 | 28 µM |  | O=C1/C(=C/c2ccc(O)c(O)c2O)SC(=S)N1c1cccc(C(F)(F)F)c1
42 | 20 µM |  | O=C(O)c1ccccc1/C=C1\SC(=S)N(c2ccc(C(F)(F)F)cc2)C1=O
43 |  | inactive | COc1cc(Br)ccc1/C=C1\SC(=S)N(c2cccc(C(F)(F)F)c2)C1=O
44 |  | inactive | O=C(NCCO)c1ccc(/C=C2\SC(=S)N(c3cccc(C(F)(F)F)c3)C2=O)cc1
45 | 8 µM |  | O=C1/C(=C/c2cc(Br)c(O)c(Br)c2O)SC(=S)N1c1cccc(C(F)(F)F)c1
46 | 15 µM |  | O=C(O)c1ccccc1/C=C1\SC(=S)N(c2cccc(C(F)(F)F)c2)C1=O
47 |  | inactive | COc1c(Br)cc(/C=C2\SC(=S)N(c3cccc(C(F)(F)F)c3)C2=O)c(O)c1Br
48 |  | inactive | NCCNC(=O)c1ccc(/C=C2\SC(=S)N(c3cccc(C(F)(F)F)c3)C2=O)cc1
49 |  | inactive | COc1ccc(/C=C2\SC(=S)N(c3cccc(C(F)(F)F)c3)C2=O)cc1
50 | 1.4 µM |  | O=C(O)c1cc(/C=C2\SC(=S)N(c3cccc(C(F)(F)F)c3)C2=O)ccc1O
51 | 30 µM |  | O=C(O)COc1cccc(/C=C2\SC(=S)N(c3cccc(C(F)(F)F)c3)C2=O)c1
52 |  | inactive | O=C1/C(=C/c2ccc(O)c(O)c2)SC(=S)N1c1cccc(C(F)(F)F)c1
53 | 1.5 µM |  | O=C(O)c1cccc(/C=C2\SC(=S)N(c3cccc(C(F)(F)F)c3)C2=O)c1

System: not listed separately
Test: Cytotoxicity against rat FRT cells assessed as cell viability at 50 uM after 48 hrs by crystal violet staining
Assay type: cell-based
Summary of the method: as §1

Row | Compound | Activity
54 | O=C1/C(=C/c2ccc(-c3nn[nH]n3)cc2)SC(=S)N1c1cccc(C(F)(F)F)c1 | 73%
55 | Cc1c(N2C(=O)/C(=C/c3ccc(C(=O)O)cc3)SC2=S)cccc1C(F)(F)F | 72%
56 | O=C(O)c1ccc(/C=C2\SC(=O)N(c3cccc(C(F)(F)F)c3)C2=O)cc1 | 91%
